In brackets after ≈: the same amount, converted by molar mass.
Tests used:
[1] = test system: Bacteroides fragilis; test: In vitro antimicrobial activity against anaerobic bacteria bacteroides fragilis 111; format: functional
[2] = test system: Bacteroides fragilis; test: In vitro antimicrobial activity against anaerobic bacteria bacteroides fragilis 1877; format: functional
[3] = test system: Bacteroides fragilis; test: In vitro antimicrobial activity against anaerobic bacteria bacteroides fragilis 1936B,; format: functional
[4] = test system: Eikenella corrodens; test: In vitro antimicrobial activity against anaerobic bacteria bacteroides corrodens 1874; format: functional
[5] = test system: Phocaeicola vulgatus; test: In vitro antimicrobial activity against anaerobic bacteria bacteroides vulgatus 1211; format: functional
[6] = test system: Prevotella melaninogenica; test: In vitro antimicrobial activity against anaerobic bacteria bacteroides melaninogenicus 1856,; format: functional
[7] = test system: Bacteroides thetaiotaomicron; test: In vitro antimicrobial activity against anaerobic bacteria bacteroides thetaiotaomicron 1438; format: functional
[8] = test system: Clostridioides difficile; test: In vitro antimicrobial activity against anaerobic bacteria Clostridium difficile 2994; format: functional
[9] = test system: Clostridium perfringens; test: In vitro antimicrobial activity against anaerobic bacteria clostridium perfringens 81,; format: functional
[10] = test system: Clostridium septicum; test: In vitro antimicrobial activity against anaerobic bacteria clostridium septicum 1128; format: functional
[11] = test system: Chlamydia trachomatis; test: In vitro antimicrobial activity against chlamydia trachomatis.; format: functional
[12] = test system: Fusobacterium; test: In vitro antimicrobial activity against anaerobic bacteria fusobacterium symbiosum 1470; format: functional
[13] = test system: Haemophilus influenzae; test: In vitro antimicrobial activity against aerobic bacteria Haemophilus influenzae 76; format: functional
[14] = test system: Haemophilus influenzae; test: In vitro antimicrobial activity against aerobic bacteria Haemophilus influenzae MX366,; format: functional
[15] = test system: Haemophilus influenzae; test: In vitro antimicrobial activity against Haemophilus influenzae.; format: functional
[16] = test system: Haemophilus parainfluenzae; test: In vitro antimicrobial activity against aerobic bacteria Haemophilus parainfluenzae 9796; format: functional
[17] = test system: Mus musculus; test: Peripheral plasma levels in mice after oral administration of 50 mg/kg dose for 2 hr; format: functional, organism-based; design: dose 50 mg/kg
In short: (§1)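 Mice were given the compound orally and sampled for peripheral plasma at each time point. Plasma was assayed microbiologically against Micrococcus luteus seeded in Antibiotic Medium 1. Inhibition zone sizes were read, and concentrations were calculated from each compound's own standard curve. Each value is the mean of five mice per time point.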

[18] = test system: Mus musculus; test: Peripheral plasma levels in mice after oral administration of 50 mg/kg dose for 4 hr; format: functional, organism-based; design: dose 50 mg/kg; in short: as §1
[19] = test system: Mus musculus; test: Peripheral plasma levels in mice after oral administration of 100 mg/kg dose for 4 hr; format: functional, organism-based; design: dose 100 mg/kg; in short: as §1
[20] = test system: Mus musculus; test: Peripheral plasma levels in mice after oral administration of 50 mg/kg dose for 0.25 hr; format: functional, organism-based; design: dose 50 mg/kg; in short: as §1
[21] = test system: Mus musculus; test: Peripheral plasma levels in mice after oral administration of 100 mg/kg dose for 0.25 hr; format: functional, organism-based; design: dose 100 mg/kg; in short: as §1
[22] = test system: Mus musculus; test: Peripheral plasma levels in mice after oral administration of 100 mg/kg dose for 0.5 hr; format: functional, organism-based; design: dose 100 mg/kg; in short: as §1
[23] = test system: Mus musculus; test: Peripheral plasma levels in mice after oral administration of 100 mg/kg dose for 1 hr; format: functional, organism-based; design: dose 100 mg/kg; in short: as §1
[24] = test system: Mus musculus; test: Peripheral plasma levels in mice after oral administration of 100 mg/kg dose for 2 hr; format: functional, organism-based; design: dose 100 mg/kg; in short: as §1
[25] = test system: Mus musculus; test: Peripheral plasma levels in mice after oral administration of 50 mg/kg dose for 1 hr; format: functional, organism-based; design: dose 50 mg/kg; in short: as §1
[26] = In vitro antimicrobial activity against anaerobic bacteria peptostreptococcus intermedius 1264; format: functional
[27] = test system: Peptoniphilus asaccharolyticus; test: In vitro antimicrobial activity against anaerobic bacteria peptococcus asaccharolyticus 1302; format: functional
[28] = test system: Anaerococcus prevotii; test: In vitro antimicrobial activity against anaerobic bacteria peptococcus prevoti 1281; format: functional
[29] = test system: Cutibacterium acnes; test: In vitro antimicrobial activity against anaerobic bacteria propionibacterium acnes 79; format: functional
[30] = test system: Rattus norvegicus; test: Peripheral plasma levels in rats after oral administration of 100 mg/kg dose for 0.25 hr; format: functional, organism-based; design: dose 100 mg/kg
In short: (§2)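 Rats received 100 mg/kg orally and were sampled for peripheral plasma. Concentrations were measured by Micrococcus luteus agar-diffusion microbiological assay in Antibiotic Medium 1, with zone sizes converted using the standard curve for the appropriate compound. Each value is the average of three rats per time point.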

[31] = test system: Rattus norvegicus; test: Peripheral plasma levels in rats after oral administration of 100 mg/kg dose for 0.5 hr; format: functional, organism-based; design: dose 100 mg/kg; in short: as §2
[32] = test system: Rattus norvegicus; test: Peripheral plasma levels in rats after oral administration of 100 mg/kg dose for 1 hr; format: functional, organism-based; design: dose 100 mg/kg; in short: as §2
[33] = test system: Rattus norvegicus; test: Peripheral plasma levels in rats after oral administration of 100 mg/kg dose for 2 hr; format: functional, organism-based; design: dose 100 mg/kg; in short: as §2
[34] = test system: Rattus norvegicus; test: Peripheral plasma levels in rats after oral administration of 100 mg/kg dose for 4 hr; format: functional, organism-based; design: dose 100 mg/kg; in short: as §2
[35] = test system: Staphylococcus aureus; test: In vivo activity against experimental infections in mice Staphylococcus aureus X1 when administered orally; format: functional; conditions: po
[36] = test system: Staphylococcus aureus; test: In vivo activity against experimental infections in mice Staphylococcus aureus X1 when administered sc; format: functional
[37] = test system: Streptococcus; test: In vitro antimicrobial activity against aerobic bacteria Streptococcus B 14; format: functional
[38] = test system: Streptococcus; test: In vitro antimicrobial activity against aerobic bacteria Streptococcus B 8; format: functional
[39] = test system: Streptococcus; test: In vitro antimicrobial activity against aerobic bacteria Streptococcus C 24; format: functional
[40] = test system: Streptococcus; test: In vitro antimicrobial activity against aerobic bacteria Streptococcus D 8043; format: functional
[41] = test system: Streptococcus; test: In vitro antimicrobial activity against aerobic bacteria Streptococcus D 9960; format: functional
[42] = test system: Streptococcus; test: In vitro antimicrobial activity against aerobic bacteria Streptococcus G Kruder; format: functional; conditions: Streptococcus; read-out: MIC
[43] = test system: Staphylococcus epidermidis; test: In vitro antimicrobial activity against aerobic bacteria Streptococcus epi 270; format: functional
[44] = test system: Staphylococcus aureus; test: In vitro antimicrobial activity against Staphylococcus aureus X1; format: functional
[45] = test system: Staphylococcus aureus; test: In vitro antimicrobial activity against aerobic bacteria Staphylococcus aureus 513E; format: functional
[46] = test system: Staphylococcus aureus; test: In vitro antimicrobial activity against aerobic bacteria Staphylococcus aureus V140,; format: functional
[47] = test system: Staphylococcus aureus; test: In vitro antimicrobial activity against aerobic bacteria Staphylococcus aureus V41; format: functional
[48] = test system: Staphylococcus aureus; test: In vitro antimicrobial activity against aerobic bacteria Staphylococcus aureus X400; format: functional
[49] = test system: Streptococcus pneumoniae; test: In vivo activity against experimental infections in mice Streptococcus pneumoniae park when administered orally; format: functional; conditions: po
[50] = test system: Streptococcus pneumoniae; test: In vivo activity against experimental infections in mice Streptococcus pneumoniae park when administered sc; format: functional
[51] = test system: Streptococcus pneumoniae; test: In vitro antimicrobial activity against aerobic bacteria Streptococcus pneumoniae B1-438; format: functional, streptococcus pneum
[52] = test system: Streptococcus pyogenes; test: In vivo effective dose against experimental infections in rodent caused by Streptococcus pyogenes C203 when administered sc; format: functional
[53] = test system: Streptococcus sanguinis; test: In vitro antimicrobial activity against aerobic bacteria Streptococcus sanguis MX132; format: functional
[54] = test system: Streptococcus pneumoniae; test: In vitro antimicrobial activity against Streptococcus pneumoniae; format: functional
[55] = test system: Staphylococcus epidermidis; test: In vitro antimicrobial activity against Staphylococcus epidermidis EPI1; format: functional
[56] = test system: Staphylococcus epidermidis; test: In vitro antimicrobial activity against aerobic bacteria Streptococcus epi 222; format: functional
[57] = test system: Enterococcus faecium; test: In vitro antimicrobial activity against Streptococcus faecium X66; format: functional, streptococcus fae-cium
[58] = test system: Streptococcus pyogenes; test: In vitro antimicrobial activity against Streptococcus pyogenes C203; format: functional
[59] = test system: Streptococcus viridans; test: In vitro antimicrobial activity against aerobic bacteria Streptococcus viridans 9943; format: functional
[60] = test system: Streptococcus; test: In vitro antimicrobial activity against aerobic bacteria Streptococcus B 5; format: functional
[61] = test system: Staphylococcus aureus; test: In vitro antimicrobial activity against aerobic bacteria Staphylococcus aureus V135; format: functional
[62] = test system: Haemophilus influenzae; test: In vitro antimicrobial activity against aerobic bacteria Haemophilus influenzae 465; format: functional
[63] = test system: Prevotella melaninogenica; test: In vitro antimicrobial activity against anaerobic bacteria bacteroides melaninogenicus 2736; format: functional
[64] = test system: Fusobacterium necrophorum; test: In vitro antimicrobial activity against anaerobic bacteria usobacterium necrophorum 6054A; format: functional
[65] = test system: Mus musculus; test: Peripheral plasma levels in mice after oral administration of 50 mg/kg dose for 0.5 hr; format: functional, organism-based; design: dose 50 mg/kg; in short: as §1
[66] = test system: Collinsella aerofaciens; test: In vitro antimicrobial activity against anaerobic bacteria eubacterium aerofaciens 1235; format: functional
[67] = test system: Streptococcus; test: In vitro antimicrobial activity against aerobic bacteria Streptococcus D 2041; format: functional
[68] = test system: Peptostreptococcus anaerobius; test: In vitro antimicrobial activity against anaerobic bacteria eubacterium peptostreptococcus anaerobius 1428,; format: functional
[69] = test system: Streptococcus pyogenes; test: In vivo effective dose against experimental infections in rodent caused by Streptococcus pyogenes C203 when administered orally; format: functional; conditions: po

## CC[C@H]1OC(=O)C[C@@H](O)[C@H](C)[C@@H](O[C@@H]2O[C@H](C)[C@@H](O)[C@H](N(C)C)[C@H]2O)[C@@H](CCOc2ccccc2)C[C@@H](C)C(=O)/C=C/C(C)=C/[C@@H]1CO[C@@H]1O[C@H](C)[C@@H](O)[C@@H](OC)[C@H]1OC
[1]
  MIC: 1 µg/mL (≈ 1.18 µM)
[2]
  MIC: 1 µg/mL (≈ 1.18 µM)
[3]
  MIC: 1 µg/mL (≈ 1.18 µM)
[4]
  MIC: 1 µg/mL (≈ 1.18 µM)
[5]
  MIC: 1 µg/mL (≈ 1.18 µM)
[6]
  MIC: 1 µg/mL (≈ 1.18 µM)
[7]
  MIC: 2 µg/mL (≈ 2.35 µM)
[8]
  MIC: < 0.5 µg/mL
[9]
  MIC: < 0.5 µg/mL
[10]
  MIC: < 0.5 µg/mL
[11]
  MIC: 0.25 µg/mL (≈ 0.294 µM)
[12]
  MIC: 1 µg/mL (≈ 1.18 µM)
[13]
  MIC: 16 µg/mL (≈ 18.8 µM)
[14]
  MIC: 16 µg/mL (≈ 18.8 µM)
[15]
  MIC: 32 µg/mL (≈ 37.6 µM)
[16]
  MIC: 32 µg/mL (≈ 37.6 µM)
[17]
  Concentration: 1.2 µg/mL
[18]
  Concentration: 0.2 µg/mL
[19]
  Concentration: 1.2 µg/mL
[20]
  Concentration: 3.2 µg/mL
[21]
  Concentration: 8.9 µg/mL
[22]
  Concentration: 11.5 µg/mL
[23]
  Concentration: 13.1 µg/mL
[24]
  Concentration: 6.5 µg/mL
[25]
  Concentration: 2.4 µg/mL
[26]
  MIC: 2 µg/mL (≈ 2.35 µM)
[27]
  MIC: 1 µg/mL (≈ 1.18 µM)
[28]
  MIC: 1 µg/mL (≈ 1.18 µM)
[29]
  MIC: 8 µg/mL (≈ 9.41 µM)
[30]
  Concentration: 2.6 µg/mL
[31]
  Concentration: 3.9 µg/mL
[32]
  Concentration: 3.4 µg/mL
[33]
  Concentration: 4.8 µg/mL
[34]
  Concentration: 5.6 µg/mL
[35]
  ED50: 17 mg/kg
[36]
  ED50: 4.2 mg/kg
[37]
  MIC: 16 µg/mL (≈ 18.8 µM)
[38]
  MIC: 8 µg/mL (≈ 9.41 µM)
[39]
  MIC: 0.25 µg/mL (≈ 0.294 µM)
[40]
  MIC: 2 µg/mL (≈ 2.35 µM)
[41]
  MIC: 8 µg/mL (≈ 9.41 µM)
[42]
  MIC: 32 µg/mL (≈ 37.6 µM)
[43]
  MIC: > 128 µg/mL
[44]
  MIC: 0.25 µg/mL (≈ 0.294 µM)
[45]
  MIC: 0.25 µg/mL (≈ 0.294 µM)
[46]
  MIC: 0.25 µg/mL (≈ 0.294 µM)
[47]
  MIC: 0.25 µg/mL (≈ 0.294 µM)
[48]
  MIC: 0.25 µg/mL (≈ 0.294 µM)
[49]
  ED50: > 50 mg/kg
[50]
  ED50: > 20 mg/kg
[51]
  MIC: > 128 µg/mL
[52]
  ED50: 5 mg/kg
[53]
  MIC: 1 µg/mL (≈ 1.18 µM)
[54]
  MIC: 1 µg/mL (≈ 1.18 µM)
[55]
  MIC: 0.25 µg/mL (≈ 0.294 µM)
[56]
  MIC: 0.12 µg/mL (≈ 0.141 µM)
[57]
  MIC: 8 µg/mL (≈ 9.41 µM)
[58]
  MIC: 0.12 µg/mL (≈ 0.141 µM)
[59]
  MIC: > 128 µg/mL
[60]
  MIC: 4 µg/mL (≈ 4.71 µM)
[61]
  MIC: 0.25 µg/mL (≈ 0.294 µM)
[62]
  MIC: 16 µg/mL (≈ 18.8 µM)
[63]
  MIC: 1 µg/mL (≈ 1.18 µM)
[64]
  MIC: 8 µg/mL (≈ 9.41 µM)
[65]
  Concentration: 2.7 µg/mL
[66]
  MIC: 2 µg/mL (≈ 2.35 µM)
[67]
  MIC: 8 µg/mL (≈ 9.41 µM)
[68]
  MIC: < 0.5 µg/mL
[69]
  ED50: 9 mg/kg

Reference: ChEMBL document CHEMBL1124186, “Synthesis and evaluation of tylosin-related macrolides modified at the aldehyde function: a new series of orally effective antibiotics” (1988)
